The nature of series [1]: Dissociation constant pKa was reported. It counts as physicochemical.
Series [2] relates to Mus musculus. Put plainly: In vivo brain GABA-T activity was measured in mice 6 hour after intraperitoneal administration at a dose of 1.9 mM / kg. It counts as functional. The method, boiled down: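 Male Swiss Albino mice (20–25 g) received drug ip as aqueous solution and were decapitated 6 h later. Half-brain was frozen, then homogenized in 9 volumes of 10 mM KH2PO4 pH 6.8 with 0.1 mM pyridoxal phosphate, 1 mM EDTA, 0.1 mM glutathione, 0.13% Triton X-100 and 20% glycerol for GABA-T activity. Mean ± SEM, n = 5; control n = 15; Student's t test.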

Series [3] concerns Mus musculus. Put plainly: Brain GABA level was measured in mice 6 hour after intraperitoneal administration at a dose of 1.9 mM/ kg. It counts as functional. The method, boiled down: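 Male Swiss Albino mice (20–25 g), housed five per cage with free food and water on a 12-h light cycle, received drug ip as aqueous solution and were decapitated 6 h later. Half-brain homogenized in 10 mL 0.2 N HClO4, and supernatant GABA measured on an automatic amino acid analyzer. Mean ± SEM of five animals; control n = 15 pooled across days; Student's t test.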

For series [4], the system named is Mus musculus. Put plainly: Brain GABA level was measured in mice 6 hour after intraperitoneal administration at a dose of 3.8 mM/ kg. It counts as functional. The method, boiled down: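 Male Swiss Albino mice (20–25 g), housed five per cage under a 12-h light-dark cycle, were given drug ip as an aqueous solution. They were decapitated 6 h later and brains split sagittally and frozen. Half-brain was homogenized in 10 mL 0.2 N HClO4, and supernatant GABA was measured by automatic amino acid analyzer. Values are mean ± SEM of five animals (controls: 15, different days); Student's t test.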

In series [5] the test system is Mus musculus. Briefly: In vivo brain GABA-T activity was measured in mice 6 hour after intraperitoneal administration at a dose of 3.8 mM / kg. It counts as functional. The method, boiled down:
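Male Swiss Albino mice (20–25 g) got an ip aqueous dose and were decapitated 6 h later. Brains were split sagittally and frozen. Half-brain was homogenized in 9 volumes of 10 mM KH2PO4 pH 6.8 with 0.1 mM pyridoxal phosphate, 1 mM EDTA, 0.1 mM glutathione, 0.13% Triton X-100 and 20% glycerol for GABA-T activity. Values are mean ± SEM, n = 5 (controls 15); Student's t test.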

Broadly, the pKa is the negative logarithm of the acid dissociation constant. `C#CC(N)CCC(=O)O` (stereo unspecified): the pKa in series [1] was determined as 8.2.
On to `NC(C=C(F)F)CCC(=O)O` (stereo unspecified), for which the Activity turned out to be 42.4 mM/h with Mus musculus [2] and 2.8 µM/g with Mus musculus [3]. This molecule also gave a pKa in series [1] of 9.32.
For `C=C(F)C(N)CCC(=O)O` (stereo unspecified), in that order: 59.7 mM/h, 3.6 µM/g and 8.32.
As for `NC(/C=C\F)CCC(=O)O` (stereo unspecified), the Activity in the series on Mus musculus [2] worked out at 38.3 mM/h; with Mus musculus [3], 9.8 µM/g. The pKa in series [1] came to 9.35.
For `NC(CCC(=O)O)C(F)=C(F)F` (stereo unspecified), the Activity with Mus musculus [4] turned out to be 2.7 µM/g; in the series on Mus musculus [5], 69.4 mM/h. The same molecule returned a pKa in series [1] of 7.87.
In the case of `C=CC(N)CCC(=O)O` (stereo unspecified) [VIGABATRIN], the Activity amounted to 29.3 mM/h in the series on Mus musculus [2] and 9.1 µM/g with Mus musculus [3]. The molecule also returned a pKa in series [1] of 9.5.

The values above are taken from ChEMBL document CHEMBL1123579, “Synthesis and evaluation of mono-, di-, and trifluoroethenyl-GABA derivatives as GABA-T inhibitors” (J Med Chem, 1987).
